Results from ChEMBL document CHEMBL4152241, “Discovery of coumarin-dihydroquinazolinone analogs as niacin receptor 1 agonist with in-vivo anti-obesity efficacy” (Eur J Med Chem, 2018).
Active and inactive are the calls of the source. No cut-off for these calls is given here.

Legend:
Mus musculus [1] = test: Anti-obesity activity in high fat diet-induced obese C57BL/6J mouse model assessed as reduction in body weight gain at 20 mg/kg, po for 6 weeks; format: functional, organism-based
Procedure, shortened: (§1)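 Male C57BL/6J mice, 5-6 weeks old, 22-25 g, fed 60% fat diet to induce obesity. Dosed orally once at 20 mg/kg for six weeks; drug dissolved in DMSO, then mixed into 5% gum acacia in normal saline (working DMSO <5%). Controls were vehicle-treated HFD mice. Body weight was tracked, and fasting glucose was read by glucose meter after a 16 h fast; n=4-6.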

Mus musculus [2] = test: Anti-obesity activity in high fat diet-induced obese C57BL/6J mouse model assessed as reduction in body weight at 20 mg/kg, po for 6 weeks; format: functional; procedure, shortened: as §1
Mus musculus [3] = test: Anti-obesity activity in high fat diet-induced obese C57BL/6J mouse model assessed as fat mass at 20 mg/kg, po for 6 weeks by NMR-MRI analysis (reference value: 16.52 +/- 1.154 g); format: functional
Mus musculus [4] = test: Anti-obesity activity in high fat diet-induced obese C57BL/6J mouse model assessed as lean mass at 20 mg/kg, po for 6 weeks by NMR-MRI analysis (reference value: 25.58 +/- 0.6789 g); format: functional
Mus musculus [5] = test: Anti-obesity activity in high fat diet-induced obese C57BL/6J mouse model assessed as fasting glucose level at 20 mg/kg, po for 6 weeks (reference value: 93.17 +/- 5.793 mg/dL); format: functional; procedure, shortened: as §1
Mus musculus [6] = test: Anti-obesity activity in high fat diet-induced obese C57BL/6J mouse model assessed as plasma leptin level at 20 mg/kg, po for 6 weeks (reference value: 1751 +/- 325.4 pg/mg); format: functional
Mus musculus [7] = test: Effect on serum triglyceride level in high fat diet-induced obese C57BL/6J mouse model at 20 mg/kg, po for 6 weeks (reference value: 40.96 +/- 4.592 mg/dl); format: functional
Mus musculus [8] = test: Effect on total cholesterol level in high fat diet-induced obese C57BL/6J mouse model at 20 mg/kg, po for 6 weeks (reference value: 120.8 +/- 7.206 mg/dl); format: functional
Mus musculus [9] = test: Effect on HDL cholesterol level in high fat diet-induced obese C57BL/6J mouse model at 20 mg/kg, po for 6 weeks (reference value: 57.8 +/- 3.385 mg/dl); format: functional
Mus musculus [10] = test: Effect on LDL cholesterol level in high fat diet-induced obese C57BL/6J mouse model at 20 mg/kg, po for 6 weeks (reference value: 11.56 +/- 1.587 mg/dl); format: functional
Mus musculus [11] = test: Antiobesity activity in high fat diet-induced obese C57BL/6J mouse model assessed as improvement in glucose tolerance at 20 mg/kg, po measured post glucose challenge by intraperitoneal glucose tolerance test; format: functional, organism-based
Procedure, shortened: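 After six weeks of oral dosing (20 mg/kg) in HFD obese C57BL/6J mice, animals were fasted 16 h and baseline glucose was taken from the tail tip. Glucose 2 g/kg was given i.p., and blood glucose was measured at 15, 30, 60, 90 and 120 min. Mean ± SEM, 4-5 mice/group.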

Mus musculus [12] = test: Anti-obesity activity in high fat diet-induced obese C57BL/6J mouse model assessed as reduction in body weight gain at 10 mg/kg, po for 6 weeks; format: functional, organism-based
Procedure, shortened: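 High-fat (60% fat) diet-induced obese male C57BL/6J mice, started at 5-6 weeks old and 22-25 g. Oral dosing for six weeks from a DMSO stock diluted into 5% gum acacia/normal saline (working DMSO <5%), against HFD vehicle controls. Cumulative body weight gain tracked over treatment, n=4-5, analysed by two-way ANOVA.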

Mus musculus [13] = test: Anti-obesity activity in high fat diet-induced obese C57BL/6J mouse model assessed as decrease in fat mass at 10 mg/kg, po for 6 weeks by NMR-MRI analysis; format: functional, organism-based
Procedure, shortened: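 Male C57BL/6J mice, 5-6 weeks old (22-25 g), made obese on a 60% fat diet. Dosed orally for six weeks, dissolved in DMSO then mixed into 5% gum acacia in normal saline (working DMSO <5%), against HFD vehicle-treated mice. Total body fat compared at end of treatment, n=4-5/group, by one-way ANOVA with Newman-Keuls test.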

Row | Compound | Activity (Mus musculus [1]) | Activity (Mus musculus [2]) [g] | Activity (Mus musculus [3]) [g] | Activity (Mus musculus [4]) [g] | Activity (Mus musculus [5]) [mg/dL] | Activity (Mus musculus [6]) [pg/mg] | Activity (Mus musculus [7]) [mg/dL] | Activity (Mus musculus [8]) [mg/dL] | Activity (Mus musculus [9]) [mg/dL] | Activity (Mus musculus [10]) [mg/dL] | Activity (Mus musculus [11]) | Activity (Mus musculus [12]) | Activity (Mus musculus [13])
1 | COc1ccc(-c2cc3cc(C4Nc5ccccc5C(=O)N4C)cc(C)c3oc2=O)cc1 (stereo not drawn) | Active | 0.72 | 13.01 | 23.16 | 63 | 807.6 | 36.97 | 95.6 | 45.92 | 10.4 | inactive |  | 
2 | C[C@H]1CNCCc2ccc(Cl)cc21 |  |  |  |  |  |  |  |  |  |  |  | Active | Active
